Data on nine compounds can be found in ChEMBL document CHEMBL1146634, “Sulphonamide-based small molecule VLA-4 antagonists” (Bioorg Med Chem Lett, 2003).

In series [1] the target is T1, Integrin alpha-4/beta-1 (Homo sapiens, UniProt P05556+P13612). Description: Inhibition of CS-1 fragment binding to Very late antigen 4 (VLA-4) expressed in Ramos cells. In kind it is cell-based.
Series [2] deals with T1, Integrin alpha-4/beta-1. Kind of series: Inhibition of CS-1 fragment binding to Very late antigen 4 expressed in Ramos cells in 10% fetal bovine serum(FBS). In kind it is cell-based.
Series [3] is described as follows: Half-life period in cynomolgus monkey. The conditions noted are these: cercopithecidae, in vivo. In kind it is ADME.
A short description of series [4]: Oral bioavailability in cynomolgus monkey. It counts as ADME, organism-based, Macaca fascicularis. The conditions noted are these: in vivo.
The nature of series [5]: Cmax in cynomolgus monkey by iv administration. In kind it is ADME, organism-based. On the set-up: route intravenous. The conditions noted are these: cercopithecidae, in vivo.
Series [6] can be described thus: Cmax in cynomolgus monkey by po administration. In kind it is ADME, organism-based. On the set-up: route oral. Particulars: cercopithecidae, in vivo.
The nature of series [7]: Pharmacokinetic property(Vdss) in cynomolgus monkey. It counts as ADME, organism-based. Particulars: cercopithecidae, in vivo; read-out: Vdss.
Series [8] can be described thus: Plasma clearance in cynomolgus monkey. It counts as ADME, organism-based. The conditions noted are these: cercopithecidae.
Series [9] deals with Mus musculus. Kind of series: Inhibition of eosinophil infiltration in the murine asthma model tested in vivo at a dose of 10 mg/kg (intravenous). It counts as functional. Particulars: route intranasal, in the assay text read “intranasal” for “intravenous”. An outline of the steps:
(§1)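 Mice were ovalbumin-sensitized and challenged. Twenty-four hours after the final OVA challenge, they were exsanguinated and the right lung lavaged (0.4 mL saline ×3). Total BAL cells were counted, then the pelleted cells were smeared, stained with Discombe's fluid (eosin/acetone) and counterstained with 0.07% methylene blue for eosinophil counts. Inhibition is expressed relative to OVA-challenged animals.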

Series [10] relates to Mus musculus. Kind of series: Inhibition of eosinophil infiltration in the murine asthma model tested in vivo at a dose of 5 mg/kg (intravenous). In kind it is functional. An outline of the steps: as §1
In series [11] the test system is Mus musculus. Kind of series: Inhibition of eosinophil infiltration in the murine asthma model tested in vivo by po administration at a dose of 10 mg/kg (peroral). In kind it is functional. An outline of the steps: as §1
Series [12] has as its system Mus musculus. Description: Inhibition of eosinophil infiltration in the murine asthma model tested in vivo by po administration at a dose of 25 mg/kg (peroral). It counts as functional. An outline of the steps:
as §1

Series [13] concerns Mus musculus. Kind of series: Reduction in eosinophil count in murine asthma model tested in vivo by at a dose of 10 mg/kg (intravenous). It counts as functional. An outline of the steps: as §1
The subject of series [14] is Mus musculus. Description: Reduction in eosinophil count in murine asthma model tested in vivo by po administration at a dose of 10 mg/kg (peroral). In kind it is functional. An outline of the steps:
as §1

Series [15] deals with Mus musculus. Description: Reduction in eosinophil count in murine asthma model tested in vivo by po administration at a dose of 25 mg/kg (peroral). It counts as functional. An outline of the steps: as §1
Series [16] relates to Mus musculus. Kind of series: Eosinophil count in murine asthma model tested in vivo at a dose of 5 mg/kg (intravenous).

T1 sequence (P05556 whole entry, the tested form may be a part): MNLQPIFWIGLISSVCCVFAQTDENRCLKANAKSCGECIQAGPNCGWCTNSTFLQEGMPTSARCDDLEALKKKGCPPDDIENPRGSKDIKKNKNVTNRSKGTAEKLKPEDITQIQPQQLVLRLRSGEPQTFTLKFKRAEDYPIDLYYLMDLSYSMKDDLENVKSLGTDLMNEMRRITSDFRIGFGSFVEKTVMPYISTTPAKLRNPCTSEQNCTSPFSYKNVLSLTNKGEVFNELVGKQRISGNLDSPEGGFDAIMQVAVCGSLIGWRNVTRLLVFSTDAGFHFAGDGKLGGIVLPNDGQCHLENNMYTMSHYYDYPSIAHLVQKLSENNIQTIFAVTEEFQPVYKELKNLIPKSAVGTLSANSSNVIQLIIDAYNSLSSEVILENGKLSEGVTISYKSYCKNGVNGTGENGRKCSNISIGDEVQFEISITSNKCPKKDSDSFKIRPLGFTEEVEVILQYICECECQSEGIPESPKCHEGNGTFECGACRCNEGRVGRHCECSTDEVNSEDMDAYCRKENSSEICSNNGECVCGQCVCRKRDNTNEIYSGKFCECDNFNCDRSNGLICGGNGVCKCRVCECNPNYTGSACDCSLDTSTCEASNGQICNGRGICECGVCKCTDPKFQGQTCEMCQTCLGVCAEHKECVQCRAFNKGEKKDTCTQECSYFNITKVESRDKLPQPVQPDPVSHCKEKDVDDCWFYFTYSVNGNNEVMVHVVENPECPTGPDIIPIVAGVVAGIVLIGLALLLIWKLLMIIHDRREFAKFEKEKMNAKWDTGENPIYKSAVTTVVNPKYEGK
T1 sequence (P13612 whole entry, the tested form may be a part): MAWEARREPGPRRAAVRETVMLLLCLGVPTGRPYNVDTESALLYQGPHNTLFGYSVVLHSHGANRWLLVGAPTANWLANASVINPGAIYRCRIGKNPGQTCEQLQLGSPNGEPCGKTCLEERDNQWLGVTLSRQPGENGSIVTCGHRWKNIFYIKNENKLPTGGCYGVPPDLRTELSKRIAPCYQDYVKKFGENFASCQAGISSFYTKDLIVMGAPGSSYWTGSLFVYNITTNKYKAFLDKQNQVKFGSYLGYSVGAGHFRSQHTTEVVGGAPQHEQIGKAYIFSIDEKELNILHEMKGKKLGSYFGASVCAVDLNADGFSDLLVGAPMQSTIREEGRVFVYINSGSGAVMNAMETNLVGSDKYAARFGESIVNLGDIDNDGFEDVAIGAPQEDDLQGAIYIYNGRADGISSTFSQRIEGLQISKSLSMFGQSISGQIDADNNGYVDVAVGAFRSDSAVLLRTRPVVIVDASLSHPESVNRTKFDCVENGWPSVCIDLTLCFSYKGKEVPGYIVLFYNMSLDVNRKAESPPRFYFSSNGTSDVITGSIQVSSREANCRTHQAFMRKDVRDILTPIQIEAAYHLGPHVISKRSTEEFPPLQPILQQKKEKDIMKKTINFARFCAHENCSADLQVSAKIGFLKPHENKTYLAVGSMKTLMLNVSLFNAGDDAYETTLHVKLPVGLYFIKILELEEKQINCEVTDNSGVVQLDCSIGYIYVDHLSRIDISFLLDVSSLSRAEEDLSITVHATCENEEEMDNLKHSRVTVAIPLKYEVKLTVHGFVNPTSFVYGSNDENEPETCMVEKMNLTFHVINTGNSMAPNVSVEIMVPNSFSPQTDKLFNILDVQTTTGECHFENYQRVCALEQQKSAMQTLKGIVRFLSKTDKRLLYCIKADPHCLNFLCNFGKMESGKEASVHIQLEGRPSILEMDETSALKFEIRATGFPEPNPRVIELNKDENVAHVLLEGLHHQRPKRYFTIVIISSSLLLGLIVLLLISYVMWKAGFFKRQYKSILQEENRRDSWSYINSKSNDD

The IC50 is the concentration that gives 50% inhibition. In [1], `CN([C@@H](CCC(=O)O)C(=O)N[C@@H](Cc1ccc(OCc2c(Cl)cccc2Cl)cc1)C(=O)O)S(=O)(=O)c1ccc2ccccc2c1` registered an IC50 of 1 nM.

In the case of `CN([C@@H](CCC(=O)O)C(=O)N[C@@H](Cc1ccc(OCc2c(Cl)cccc2Cl)cc1)C(=O)O)S(=O)(=O)c1ccccc1`, the IC50 in [2] was found to be 2 nM; in series [1], 0.1 nM.

As for `O=C(O)CN(CC(=O)N[C@@H](Cc1ccc(OCc2c(Cl)cccc2Cl)cc1)C(=O)O)S(=O)(=O)c1cccs1`, the IC50 is 10 nM in series [2] and 0.8 nM in series [1].

`CN([C@@H](CC(=O)O)C(=O)N[C@@H](Cc1ccc(OCc2c(Cl)cccc2Cl)cc1)C(=O)O)S(=O)(=O)c1ccccc1` returned an IC50 in series [1] of 2 nM.

In the case of `O=C(O)CN(CC(=O)N[C@@H](Cc1ccc(OCc2c(Cl)cccc2Cl)cc1)C(=O)O)S(=O)(=O)c1ccccn1`, the IC50 was 10 nM in series [2] and 1.5 nM in series [1].

As for `O=C(O)CC[C@H](NS(=O)(=O)c1ccc2ccccc2c1)C(=O)N[C@@H](Cc1ccc(OCc2c(Cl)cccc2Cl)cc1)C(=O)O`, in [1], the concentration for half-maximal inhibition (IC50) turned out to be 2 nM.

One may read the half-life as how long it takes for the measured level to halve. For orientation: bioavailability means dose-corrected exposure relative to a reference, in per cent. In general, Cmax refers to the maximum level reached in the sampled fluid or tissue. The term clearance denotes a measure of how efficiently the substance is removed, as volume per time. As for `O=C(O)CN(CC(=O)N[C@@H](Cc1ccc(OCc2c(Cl)cccc2Cl)cc1)C(=O)O)S(=O)(=O)c1ccccc1`, the half-life in [3] was 6.6 min. Besides, in series [4], the bioavailability came out at 26.9%. Also, the results for the Cmax in series [5] and in series [6] were 528 ng/mL and 101 ng/mL, respectively. Moreover, the Vd in series [7] is 0.303 L/kg. This compound also came in with a clearance in series [8] of 58.8 mL/min/kg. Also, the EOS inhibition in series [9] worked out at 50%; in [10], 28%; in series [11] it was 69%; in series [12] it was 75%. For the same compound, the EOS count is 4.36 10^5 cells in [13], 2.67 10^5 cells in [14], 2.16 10^5 cells in series [15] and 6.26 10^5 cells in series [16]. The IC50 in [2] was 8 nM; in series [1], 0.6 nM.

With `O=C(O)CN(CC(=O)N[C@@H](Cc1ccc(OCc2c(Cl)cccc2Cl)cc1)C(=O)O)S(=O)(=O)c1ccc(F)cc1`, the IC50 in [2] came to 10 nM; in series [1] it was 0.7 nM.

In turn, `O=C(O)CC[C@H](NS(=O)(=O)c1ccc2ccccc2c1)C(=O)N[C@@H](Cc1ccccc1)C(=O)O` had a concentration for half-maximal inhibition (IC50) in series [1] of 180 nM.
